From PubChem BioAssay
Active and inactive are the calls of the source.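 The calls were made as follows, unless noted: active = inhibition above 20% together with a positive visual image hit; inconclusive = visual image hit but inhibition not above 20%; inactive = no visual image hit.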

Assays:
[1] = inhibitors of TNFa-induced NFkB p65 translocation, primary screen, imaging, HUVEC, MLSMR starter and 10KST1 sets (AID 438); details: HUVEC TNFa-induced p65 nuclear translocation; cell count: measured here: nuclei count (cytotoxicity indicator), at 2.08 µM; inhibition: at 2 µM, stronger effect = higher value, 0% TNFa-plus-vehicle, 100% no-TNFa wells;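 also: compound added about 3h40 before a 20 min TNFalpha stimulation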;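 as to inhibition: signal is the nuclear over cytoplasmic p65 intensity ratio per well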
[2] = inhibitors of mutant huntingtin aggregation, primary screen, imaging, exon1htt(103Q)mCFP cells, high-content imaging (AID 483;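 active = visual image review flags a hit and inhibition of aggregation exceeds 20%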;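 also: compound exposure lasted 3 days before fixation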;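 as to nuclei count: percent of the per-plate median nuclei count of sample wells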); details: exon1htt(103Q)mCFP cell line, aggregate imaging, at 2 µM; inhibition of aggregation: stronger effect = higher value; nuclei count: measured here: cell count, toxicity
[3] = inhibitors of E-selectin induction by TNFa, primary screen, imaging, HUVEC, immunofluorescence, MLSMR starter and 10KST1 sets (AID 487;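 active = visually confirmed hit in the image check and inhibition above 20%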;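 as to inhibition: signal is fraction of cell area covered by stained E-selectin grains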;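 as to nuclei count: 100% = median nuclei count of all wells on the same plate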); details: HUVEC TNFalpha-induced E-selectin immunofluorescence imaging, at 2 µM; inhibition: stronger effect = higher value; nuclei count: measured here: cell number, toxicity
[4] = biological target: Voltage-gated potassium channel subunit beta-2 (Rattus norvegicus) (UniProt P62483); assay: KvBeta enzyme negative modulators, primary screen, biochemical, NADPH fluorescence (AID 622;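 active = fluorescence slope higher than the sample average by over 3 SD, cut at about -0.22 in these data, passing the limit was not always enough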;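 also: slope of raw intensity against log time taken from 70 to 1610 s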); details: recombinant KvBeta, 4-cyanobenzaldehyde reduction, at 10 µM, stronger effect = higher value
Chain of Voltage-gated potassium channel subunit beta-2 (Rattus norvegicus) (P62483 whole entry, looked up): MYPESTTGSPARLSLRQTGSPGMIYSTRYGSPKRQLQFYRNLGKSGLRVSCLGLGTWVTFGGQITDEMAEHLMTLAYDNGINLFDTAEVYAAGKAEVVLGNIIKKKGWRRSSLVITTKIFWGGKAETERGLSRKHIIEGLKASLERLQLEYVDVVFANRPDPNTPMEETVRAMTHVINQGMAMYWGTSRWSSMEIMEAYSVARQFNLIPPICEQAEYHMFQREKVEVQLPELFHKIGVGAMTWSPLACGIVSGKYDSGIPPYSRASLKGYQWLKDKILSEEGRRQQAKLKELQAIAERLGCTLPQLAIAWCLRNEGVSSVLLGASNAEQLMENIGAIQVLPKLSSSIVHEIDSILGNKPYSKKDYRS

[5] = biological target: Voltage-gated potassium channel subunit beta-2 (Rattus norvegicus) (UniProt P62483); assay: KvBeta positive modulators, primary screen, biochemical, NADPH fluorescence (AID 623;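 active = NADPH fluorescence slope more negative than the mean of all samples by about 3 SD, 99.7% confidence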;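 also: fluorescence intensity change per second fitted from 20 to 320 s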); details: Recombinant KvBeta, NADPH fluorescence decrease slope, 10 min; at 10 µM; stronger effect = lower value
[6] = biological target: Muscarinic acetylcholine receptor M4 (Homo sapiens) (UniProt P08173); assay: compounds altering M4/GIRK thallium flux, either direction, primary screen, M4 allosteric agonist project, cell-based, HEK293 M4/GIRK, BTC-AM (AID 625;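 active = fluorescence slope after compound addition differing from the mean of all tested samples at 99.7% confidence, mostly higher but some lower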;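 also: thallium influx through GIRK channels coupled to M4 in HEK293 cells with BTC-AM dye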); details: at 10 µM, actives lie on both sides
Chain of Muscarinic acetylcholine receptor M4 (Homo sapiens) (P08173 whole entry, looked up): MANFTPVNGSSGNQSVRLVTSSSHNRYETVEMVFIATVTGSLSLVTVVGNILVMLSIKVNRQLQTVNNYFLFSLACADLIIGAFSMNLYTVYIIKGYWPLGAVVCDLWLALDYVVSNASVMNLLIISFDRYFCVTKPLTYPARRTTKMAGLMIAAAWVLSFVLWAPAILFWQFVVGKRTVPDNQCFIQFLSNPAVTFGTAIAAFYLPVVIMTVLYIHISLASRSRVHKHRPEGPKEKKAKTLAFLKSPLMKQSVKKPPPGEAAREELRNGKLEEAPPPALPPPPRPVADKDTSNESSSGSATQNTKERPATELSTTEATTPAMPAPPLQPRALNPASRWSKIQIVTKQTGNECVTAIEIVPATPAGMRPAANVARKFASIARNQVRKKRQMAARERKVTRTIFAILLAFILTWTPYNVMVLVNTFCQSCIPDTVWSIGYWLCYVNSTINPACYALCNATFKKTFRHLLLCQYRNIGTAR
Summary of the method: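 assay system = HEK293 cells with M4 receptor and GIRK channels | medium = pH 7.3 thallium assay buffer | doses = 10 µM final, single point | timing = cells overnight at 37 °C, BTC-AM loading 1 h, reads 2 min total | signal = BTC-AM fluorescence, 1 Hz kinetic reads | read-out = post-addition slope, 15–24 s, of baseline-normalized fluorescence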

[7] = inhibitors of Sendai virus-induced IRF3 signaling, primary screen, TLR/RLR signaling modifier project, cell-based, Sendai virus stimulus, luciferase, 10K MLSCN set (AID 602276;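 active = inhibition at or above 50% at 10 µM; inactive = inhibition below 50%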;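 also: firefly luciferase from ISG56 promoter only with Renilla not read in this screen; 0% = Sendai virus plus DMSO and 100% = medium plus DMSO without virus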); details: HEK293 RL24 IRF3 luciferase reporter, at 10 µM, stronger effect = higher value
[8] = inhibitors of poly I:C-induced TLR3 signaling, primary screen, cell-based, poly I:C stimulus, luciferase, 10K MLSCN set (AID 602277;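 active = inhibition of the reporter signal at or above 50%; inactive = inhibition below 50%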); details: HEK293-TLR3 RL24 IRF3 luciferase reporter, at 10 µM, stronger effect = higher value

| SMILES | cell count [1] | inhibition [1] | inhibition of aggregation [2] | nuclei count [2] [%] | inhibition [3] | nuclei count [3] [%] | fluorescence slope [4] | NADPH fluorescence slope [5] | fluorescence slope [6] | inhibition [7] | inhibition [8] |
| --- | --- | --- | --- | --- | --- | --- | --- | --- | --- | --- | --- |
| COc1ccccc1CNC(=O)CCn1c(=O)[nH]c2ccsc2c1=O | 504 | 1.1% (inactive) | 6.6% (inactive) | 111 | 9.6% (inactive) | 110 | -0.266 (inactive) | -3e-05 (inactive) | 0.0062 (inactive) | 16.6% (inactive) | -5.76% (inactive) |
| CCc1cccc(NS(=O)(=O)c2c(C)n[nH]c2C)c1 | 679 | -8.8% (inactive) | -12.8% (inactive) | 124 | -135% (inactive) | 111 | -0.465 (inactive) | -1.4e-05 (inactive) | 0.00614 (inactive) | 4.66% (inactive) | 19.7% (inactive) |
| CCOCCn1cnc2sc(C(=O)NCC(=O)OCC)c(C)c2c1=O | 425 | 7.9% (inactive) | -1.3% (inactive) | 107 | -256% (inactive) | 165 | -0.55 (inactive) | -2.6e-05 (inactive) | 0.00587 (inactive) | -2.53% (inactive) | -16% (inactive) |
| CCc1ccc(NS(=O)(=O)c2ccc3[nH]cc(C(=O)N4CCCCC4)c(=O)c3c2)cc1 | 672 | 13.7% (inactive) | 14.2% (inactive) | 86 | 2.5% (inactive) | 81.2 | -0.562 (inactive) | -5.7e-05 (inactive) | 0.00784 (inactive) | 20.2% (inactive) | 24.4% (inactive) |
| Cc1cccc(N2CCN(S(=O)(=O)c3ccc4c(c3)CCC(=O)N4)CC2C)c1 (stereo not drawn) | 322 | 4.7% (inactive) | 8.5% (inactive) | 123 | -29.6% (inactive) | 126 | -0.453 (inactive) | -0.00034 (inactive) | 0.00513 (inactive) | 10.8% (inactive) | 19.1% (inactive) |
| CN(C)S(=O)(=O)c1ccc(S(=O)(=O)Nc2ccc3c(c2)oc2ccccc23)cc1 | 414 | -7.9% (inactive) | -3.8% (inactive) | 107 | 4.6% (inactive) | 92 | -0.54 (inactive) | -5.2e-05 (inactive) | 0.00569 (inactive) | -8.93% (inactive) | -1.94% (inactive) |
| CN(CCC#N)C(=O)COC(=O)c1ccc(Cl)c(S(N)(=O)=O)c1 | 426 | -2.2% (inactive) | 17.6% (inactive) | 58.5 | -96.3% (inactive) | 102 | -0.539 (inactive) | -5.1e-05 (inactive) | 0.00521 (inactive) | 16.3% (inactive) | 25.4% (inactive) |
| O=C(Nc1cccc2c1CCCC2)C1CCN(c2nnnn2-c2ccccc2)CC1 | 653 | 1.7% (inactive) | 0.3% (inactive) | 109 | -20.6% (inactive) | 109 | -0.566 (inactive) | 2.3e-05 (inactive) | 0.00472 (inactive) | 10.2% (inactive) | 10.8% (inactive) |
| COCCn1c(-c2ccc(OC)c(OC)c2)nc2ccccc21 | 247 | -1.1% (inactive) | 28.5% (inactive) | 85.8 | 16.7% (inactive) | 77.6 | -0.536 (inactive) | -3.2e-05 (inactive) | 0.00485 (inactive) | -2.29% (inactive) | 11% (inactive) |
| Cc1ccc(S(=O)(=O)NCCc2ccncc2)cc1 | 560 | -1.9% (inactive) | 6.8% (inactive) | 92.8 | -47.2% (inactive) | 106 | -0.578 (inactive) | -5.6e-05 (inactive) | 0.00601 (inactive) | 7.81% (inactive) | 17.1% (inactive) |
| Cc1ccc(C(C)C)c(OCCCN2CC(C)OC(C)C2)c1 (stereo not drawn) | 344 | -3.9% (inactive) | -17.9% (inactive) | 106 | -2.6% (inactive) | 100 | -0.243 (inactive) | -5.1e-06 (inactive) | 0.00607 (inactive) | 8.84% (inactive) | 26.1% (inactive) |
| CC(=O)Nc1cccc(-c2nnc(-c3ccccc3)o2)c1 | 378 | 0.4% (inactive) | 4.1% (inactive) | 105 | -93.4% (inactive) | 136 | -0.582 (inactive) | -3e-05 (inactive) | 0.00721 (inactive) | -35.6% (inactive) | -134% (inactive) |
| Cn1c(=O)c2c(nc(SCC(=O)O)n2Cc2cccc(C(F)(F)F)c2)n(C)c1=O | 204 | -0.8% (inactive) | -19.7% (inactive) | 77.2 | 9.2% (inactive) | 74.6 | -0.531 (inactive) | 6.2e-06 (inactive) | 0.0052 (inactive) | 15.4% (inactive) | 13.8% (inactive) |
| O=C(CNS(=O)(=O)c1ccc(Br)s1)N1CCCC1 | 367 | 3.7% (inactive) | -1% (inactive) | 93.3 | -164% (inactive) | 101 | -0.636 (inactive) | -9.6e-06 (inactive) | 0.00369 (inactive) | 21.1% (inactive) | 25.7% (inactive) |
| CC(Oc1ccc(Cl)cc1Cl)c1nc(-c2ccc(NC(=O)c3cccnc3)cc2)no1 (stereo not drawn) | 413 | 6.5% (inactive) | -6.9% (inactive) | 89.5 | -60.6% (inactive) | 112 | -0.641 (inactive) | 4.9e-05 (inactive) | 0.00494 (inactive) | 1.84% (inactive) | -74.3% (inactive) |
| Oc1cccc2ccc(Nc3ccccn3)nc12 | 583 | -9.7% (inactive) | -24.8% (inactive) | 82.5 | 11.4% (inactive) | 99.8 | -0.563 (inactive) | -3.9e-05 (inactive) | 0.0033 (inactive) | 11% (inactive) | 97.5% (active) |
| CCCn1c(N2CCN(CC(=O)Nc3ccc4c(c3)OCCO4)CC2)nc2ccccc21 | 411 | -11% (inactive) | 1.8% (inactive) | 103 | -98.9% (inactive) | 74.4 | -0.526 (inactive) | -0.000207 (inactive) | 0.00376 (inactive) | 4.25% (inactive) | 20.1% (inactive) |
| Cc1nc2ccccc2c2oc(C(=O)NCc3ccccn3)cc12 | 234 | -3.8% (inactive) | 17.9% (inactive) | 65.8 | -75.8% (inactive) | 102 | -0.397 (inactive) | 7.6e-05 (inactive) | 0.00573 (inactive) | -2.75% (inactive) | -16.5% (inactive) |
| COC(=O)c1cc(Br)c(=O)n(CCN2CCOCC2)c1 | 563 | 5.4% (inactive) | 1.7% (inactive) | 96.1 | 5.8% (inactive) | 104 | -0.43 (inactive) | -6.4e-05 (inactive) | 0.00578 (inactive) | 13% (inactive) | 20.6% (inactive) |
| COc1cccc(-c2cc(C(=O)N3CCCc4ccccc43)no2)c1 | 406 | -23% (inactive) | -4.7% (inactive) | 102 | -13.2% (inactive) | 94.5 | -0.217 (inactive) | -1.8e-05 (inactive) | 0.00726 (inactive) | 0.639% (inactive) | -88.4% (inactive) |
| S=c1[nH]nc(COc2ccccc2)n1C1CCCCC1 | 552 | 8% (inactive) | 18.7% (inactive) | 91.7 | 48.2% (inactive) | 105 | -0.553 (inactive) | -3e-06 (inactive) | 0.0103 (inactive) | -4.8% (inactive) | 10.9% (inactive) |
| COc1cccc(C2C(C#N)=C(N)OC3=C2C(=O)CCC3)c1OC(=O)c1ccco1 (stereo not drawn) | 384 | 4.7% (inactive) | -12.3% (inactive) | 103 | 52.8% (inactive) | 88.3 | -0.513 (inactive) | -3.8e-05 (inactive) | 0.00509 (inactive) | 12.4% (inactive) | 10.4% (inactive) |
| O=C1CCc2nc3sc4c(c3c(=O)n2N1)CCCC4 | 667 | -18.1% (inactive) | -14% (inactive) | 104 | 37.8% (inactive) | 98.8 | -0.424 (inactive) | 4.4e-05 (inactive) | 0.00678 (inactive) | -2.82% (inactive) | -5.12% (inactive) |
| Cc1ccccc1S(=O)(=O)Cc1ccc(C(=O)NCc2cccnc2)o1 | 596 | -2.3% (inactive) | 9% (inactive) | 105 | 9.8% (inactive) | 112 | -0.546 (inactive) | 4e-05 (inactive) | 0.00552 (inactive) | 16.7% (inactive) | 19.4% (inactive) |
| CCOC(=O)COc1ccc(S(=O)(=O)N2CCc3ccccc3C2)cc1 | 447 | 3.3% (inactive) | -59% (inactive) | 58.4 | -5.1% (inactive) | 96 | -0.555 (inactive) | -4.9e-05 (inactive) | 0.00522 (inactive) | 19.6% (inactive) | 23.3% (inactive) |
| CCC(C)NC(=O)CSC1=Nc2ccccc2C2=NC(CC(=O)NCc3ccccc3)C(=O)N12 (stereo not drawn) | 651 | -7.5% (inactive) | -9% (inactive) | 55.7 | -58.9% (inactive) | 89.6 | -0.461 (inactive) | -1.4e-05 (inactive) | 0.00538 (inactive) | 10.6% (inactive) | 26.5% (inactive) |
| O=C(Cn1c(=O)[nH]n(-c2ccccc2)c1=O)N1CCCc2ccccc21 | 328 | 0% (inactive) | -15.3% (inactive) | 117 | -87.1% (inactive) | 118 | -0.387 (inactive) | -5.1e-05 (inactive) | 0.00957 (inactive) | 14.4% (inactive) | 25.6% (inactive) |
| O=C(Nc1ccc(Cl)c(Cl)c1)Nc1cc(C(=O)N2CCOCC2)ccc1N1CCCCC1 | 580 | -17.7% (inactive) | -5.4% (inactive) | 114 | -44.8% (inactive) | 114 | -0.441 (inactive) | -7.7e-06 (inactive) | 0.00555 (inactive) | 13.7% (inactive) | 13.1% (inactive) |
